How the values were obtained:
Canis familiaris [1] = experiment: Effective dose that lowers vascular resistance by, 30% in dogs when administered intravenously; type: functional; settings: Canis lupus familiaris, iv
In short: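 Mongrel dogs (7-15 kg, either sex) are anesthetized with thiopental 30 mg/kg iv or ip, then urethane 400 mg/kg plus α-chloralose 60 mg/kg iv, and ventilated. Left vertebral flow is measured by electromagnetic probe and femoral arterial pressure is recorded. Resistance is pressure divided by flow. Compounds in ethanol are given iv at 0.05 mL/kg in cumulative rising doses; the dose cutting resistance 30% is taken (N = 3).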

Canis familiaris [2] = experiment: (§1) Time to peak response on lowering of vascular resistance, in dogs when administered intravenously; type: organism-based, Canis lupus familiaris; settings: dog, in vivo, iv
Canis familiaris [3] = organism: Canis familiaris; experiment: Effective dose against atrioventricular conduction in dogs at which they prolong atrioventricular conduction time by 30%; type: functional; settings: Canis lupus familiaris
In short: (§2)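 Anesthetized open-chest dogs; atrium paced with square-wave pulses of 1.5-2.5 V, 2 ms, at 2.5 Hz. AV conduction time is the interval between atrial and ventricular electrograms. Compounds are dissolved in 100% DMSO and injected iv into the femoral vein at 0.05 mL/kg. Reported as the dose prolonging AVCT by 30% (mean ± SE, N = 4-5) or the dose inducing AV block.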

Canis familiaris [4] = organism: Canis familiaris; experiment: Dose at which compound induce atrioventricular block in dogs; AV means atrioventricular; range is 1000-3000; type: functional, Canis lupus familiaris; in short: as §2
[5] = biological target: T1, Voltage-gated L-type calcium channel (Rattus norvegicus, UniProt P22002+Q02485+P27732); experiment: Inhibition of [3H]- Nitrendipine binding to L-type calcium channels of rat cerebral cortex; type: tissue-based
In short: (§3)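 Rat cerebral cortex is homogenized in ice-cold 50 mM Tris-HCl pH 7.7 and washed by repeated 40000g spins. Homogenate is incubated with 0.2 nM [³H]nitrendipine and drug for 1 h at 25 °C, then vacuum-filtered on glass-fiber filters and counted by liquid scintillation. Nonspecific binding is defined with 1 μM unlabeled nitrendipine.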

Canis familiaris [6] = experiment: as §1; type: ADME, organism-based, Canis lupus familiaris; settings: dog, in vivo, iv
Canis familiaris [7] = organism: Canis familiaris; experiment: Dose at which compound induce atrioventricular block in dogs; range is 100-3000; type: functional, Canis lupus familiaris; in short: as §2
[8] = biological target: T1, Voltage-gated L-type calcium channel; experiment: Inhibition of [3H]nitrendipine binding to L-type calcium channels of rat cerebral cortex; type: tissue-based; in short: as §3
Canis familiaris [9] = organism: Canis familiaris; experiment: Dose at which compound induce atrioventricular block in dogs; range is 100-300; type: functional, Canis lupus familiaris; in short: as §2

Structure (SMILES) | ED30 (Canis familiaris [1]) | also measured
CCOC(=O)C1=C(C)N=C(C)N(C(=O)OCC)C1c1ccccc1Br (configuration not stated) | 5 µg/kg | 
CC1=C(C(=O)OC(C)C)C(c2ccccc2[N+](=O)[O-])N(C(=O)OCCN(Cc2ccccc2)Cc2ccc3ccccc3c2)C=N1 (configuration not stated) | > 100 µg/kg | 
CC1=C(C(=O)OC(C)C)C(c2ccccc2[N+](=O)[O-])N(C(=O)OCCN(Cc2ccccc2)Cc2ccc3ccccc3c2)C(C(C)C)=N1 (configuration not stated) | > 100 µg/kg | 
CC1=C(C(=O)OC(C)C)C(c2ccccc2[N+](=O)[O-])N(C(=O)OCCN(Cc2ccccc2)Cc2ccc3ccccc3c2)C(N(C)C)=N1 (configuration not stated) | > 100 µg/kg | 
CCOC(=O)C1=C(C)NC(=O)N(C(=O)OCCN(C)Cc2ccccc2)C1c1cccc(Cl)c1 (configuration not stated) | 43 µg/kg | 
CC1=NC(C)=C(C(=O)OCC2CC2)C(c2ccccc2[N+](=O)[O-])N1C(=O)OCCN(CCCc1ccccc1)Cc1ccccc1 (configuration not stated) | 4.3 µg/kg | Tp (Canis familiaris [2]): 4.8 min; ED30 (Canis familiaris [3]): 843 µg/kg; AV block (Canis familiaris [4]): 1000 µg/kg
CC1=NC(C)=C(C(=O)OCC2CC2)C(c2ccccc2[N+](=O)[O-])N1C(=O)OCCN(C/C=C/c1ccccc1)Cc1ccccc1 (configuration not stated) | 3.9 µg/kg | Tp (Canis familiaris [2]): 5.6 min
CCOC(=O)C1=C(C)N=C(C)N(C(=O)OCCN(C)Cc2ccccc2)C1c1ccccc1[N+](=O)[O-] (configuration not stated) | 0.75 µg/kg | 
CC1=NC(C)=C(C(=O)OC(C)C)C(c2ccccc2[N+](=O)[O-])N1C(=O)OCCN(Cc1ccccc1)Cc1ccc2ccccc2c1 (configuration not stated) | 1.8 µg/kg | ED30 (Canis familiaris [3]): 762 µg/kg; AV block (Canis familiaris [4]): 1000 µg/kg; IC50 [5]: 7.08 nM; Tp (Canis familiaris [6]): 7.9 min
CO/C(O)=C1/C(C)=NC(C)=C(C(=O)OCCN2CCN(C(c3ccccc3)c3ccccc3)CC2)C1c1cccc([N+](=O)[O-])c1 (configuration not stated) |  | IC50 [5]: 8.68 nM
CC1=NC(C)=C(C(=O)OC(C)C)C(c2ccccc2[N+](=O)[O-])N1C(=O)OCCN(CCc1ccccc1)Cc1ccccc1 (configuration not stated) | 1.2 µg/kg | Tp (Canis familiaris [2]): 2.7 min
CCCCCCCOC(=O)C1=C(C)N=C(C)N(C(=O)OCC)C1c1ccccc1[N+](=O)[O-] (configuration not stated) | 23 µg/kg | 
CC1=NC(C)=C(C(=O)OC(C)C)C(c2ccccc2[N+](=O)[O-])N1C(=O)OCCN(Cc1ccccc1)Cc1ccccc1 (configuration not stated) | 2.8 µg/kg | Tp (Canis familiaris [2]): 2.6 min
CCC1N=C(C)/C(=C(/O)OC(C)C)C(c2ccccc2[N+](=O)[O-])N1C(=O)OCN(Cc1ccccc1)Cc1ccc(Cl)c(Cl)c1 (configuration not stated) | 19.5 µg/kg | Tp (Canis familiaris [2]): 5.5 min
CSC1=NC(C)=C(C(=O)OC(C)C)C(c2ccccc2[N+](=O)[O-])N1C(=O)OCCN(Cc1ccccc1)Cc1ccc2ccccc2c1 (configuration not stated) | > 100 µg/kg | 
CCOC(=O)C1=C(Cl)N=C(C)N(C(=O)OCCN(Cc2ccccc2)Cc2ccc3ccccc3c2)C1c1ccccc1[N+](=O)[O-] (configuration not stated) | 10 µg/kg | Tp (Canis familiaris [2]): 5.2 min
CCOC(=O)C1=C(COCCN(Cc2ccccc2)Cc2ccc(Cl)c(Cl)c2)N=C(C)N(C(=O)OC)C1c1ccccc1[N+](=O)[O-].Cl (configuration not stated) | > 100 µg/kg | 
CCCCCCCOC(=O)N1C(=O)NC(C)=C(C(=O)OCC2CC2)C1c1ccccc1[N+](=O)[O-] (configuration not stated) | 2.3 µg/kg | Tp (Canis familiaris [2]): 1.9 min
CC1=NC(C)=C(C(=O)OCC2CC2)C(c2ccccc2[N+](=O)[O-])N1C(=O)OCCN(C)Cc1ccccc1 (configuration not stated) | 0.5 µg/kg | 
CCCCCCCOC(=O)C1=C(C)N=C(C)N(C(=O)OCCCCCCC)C1c1ccccc1[N+](=O)[O-] (configuration not stated) | 180 µg/kg | 
CCC1N=C(C)/C(=C(/O)OC(C)C)C(c2ccccc2[N+](=O)[O-])N1C(=O)OCN(Cc1ccccc1)Cc1ccc2ccccc2c1 (configuration not stated) | 13.5 µg/kg | Tp (Canis familiaris [2]): 7.2 min
CCCCCCCOC(=O)C1=C(C)N=C(C)N(C(=O)OCCN(Cc2ccccc2)Cc2ccccc2)C1c1ccccc1[N+](=O)[O-] (configuration not stated) | > 30 µg/kg | 

Structure (SMILES) | ED30 (Canis familiaris [1]) | also measured
CCOC(=O)N1C(CC)=NC(C)=C(C(=O)OC(C)C)C1c1ccccc1[N+](=O)[O-] (configuration not stated) | 8 µg/kg | 
CC1=C(C(=O)OC(C)C)C(c2ccccc2[N+](=O)[O-])N(C(=O)OCCN(Cc2ccccc2)Cc2ccccc2)C(C(F)(F)F)=N1 (configuration not stated) | 6.8 µg/kg | 
CCOC(=O)C1=C(C)N=C(C)N(C(=O)OCC)C1c1ccccc1[N+](=O)[O-] (configuration not stated) | 3 µg/kg | 
CC1=NC(C)=C(C(=O)OC(C)C)C(c2ccccc2[N+](=O)[O-])N1C(=O)OCCN(Cc1ccccc1)c1ccccc1 (configuration not stated) | 0.74 µg/kg | Tp (Canis familiaris [2]): 1.9 min
CC1=NC(C)=C(C(=O)OC(C)C)C(c2ccccc2[N+](=O)[O-])N1C(=O)OCCN(Cc1ccccc1)Cc1ccc(Cl)c(Cl)c1 (configuration not stated) | 2.1 µg/kg | ED30 (Canis familiaris [3]): 596 µg/kg; AV block (Canis familiaris [4]): 1000 µg/kg; IC50 [5]: 2.05 nM; Tp (Canis familiaris [6]): 10.8 min
CCCCOC(=O)C1=C(C)N=C(C)N(C(=O)OCCN(Cc2ccccc2)Cc2ccccc2)C1c1ccccc1[N+](=O)[O-] (configuration not stated) | 6.8 µg/kg | Tp (Canis familiaris [2]): 4.7 min
CCC1=NC(C)=C(C(=O)OC(C)C)C(c2ccccc2[N+](=O)[O-])N1C(=O)OCCN(Cc1ccccc1)Cc1ccc2ccccc2c1 (configuration not stated) | 27 µg/kg | 
CCOC(=O)C1=C(C)NC(=O)N(C(=O)OCC(c2ccccc2)c2ccccc2)C1c1cccc([N+](=O)[O-])c1 (configuration not stated) | 10.6 µg/kg | 
CCOC(=O)N1C(C(F)(F)F)=NC(C)=C(C(=O)OC(C)C)C1c1ccccc1[N+](=O)[O-] (configuration not stated) | 8.3 µg/kg | 
CCCCCCCOC(=O)N1C(=O)NC(C)=C(C(=O)OCC2CC2)C1c1cccc([N+](=O)[O-])c1 (configuration not stated) | 3 µg/kg | 
CCOC(=O)C1=C(C)N=C(C)N(C(=O)OCC)C1c1ccccc1Cl (configuration not stated) | 5 µg/kg | 
CCOC(=O)C1=C(C)N=C(C)N(C(=O)OCC)C1c1cccc([N+](=O)[O-])c1 (configuration not stated) | 10 µg/kg | 
CCCCCCCOC(=O)N1C(C)=NC(C)=C(C(=O)OCC)C1c1ccccc1[N+](=O)[O-] (configuration not stated) | 3.2 µg/kg | 
CCCCCCCOC(=O)N1C(C)=NC(C)=C(C(=O)OCC2CC2)C1c1ccccc1[N+](=O)[O-] (configuration not stated) | 5.6 µg/kg | 
CCOC(=O)N1C(C)=NC(C)=C(C(=O)OCCN(C)Cc2ccccc2)C1c1ccccc1[N+](=O)[O-] (configuration not stated) | 13 µg/kg | 
CC1=C(C(=O)OCC2CC2)C(c2cccc([N+](=O)[O-])c2)N(C(=O)OCCN(C)Cc2ccccc2)C(=O)N1 (configuration not stated) | 13 µg/kg | 
CC1=C(C(=O)OC(C)C)C(c2ccccc2[N+](=O)[O-])N(C(=O)OCCN(Cc2ccccc2)Cc2ccc3ccccc3c2)C(=O)N1 (configuration not stated) | 10 µg/kg | Tp (Canis familiaris [2]): 7.8 min
COC(=O)C1=C(C)NC(C)=C(C(=O)OCCN(C)Cc2ccccc2)C1c1cccc([N+](=O)[O-])c1 (configuration not stated) [NICARDIPINE] | 3 µg/kg | ED30 (Canis familiaris [3]): 175 µg/kg; AV block (Canis familiaris [7]): 100 µg/kg; IC50 [8]: 2.66 nM; Tp (Canis familiaris [6]): 1.2 min
COC(=O)C1=C(C)NC(C)=C(C(=O)OC)C1c1ccccc1[N+](=O)[O-] [NIFEDIPINE] | 0.5 µg/kg | Tp (Canis familiaris [6]): 0.7 min
COC(=O)C1=C(C#N)NC(C)=C(C(=O)OC(C)C)C1c1cccc([N+](=O)[O-])c1 (configuration not stated) [NILVADIPINE] |  | ED30 (Canis familiaris [3]): 34 µg/kg; AV block (Canis familiaris [9]): 100 µg/kg; IC50 [8]: 1.04 nM
CCOC(=O)C1=C(C)NC(C)=C(C(=O)OC)C1c1cccc([N+](=O)[O-])c1 (configuration not stated) [NITRENDIPINE] | 1.2 µg/kg | Tp (Canis familiaris [2]): 1 min
